# Columns and labels:
# [1] = target: T1, Sodium-dependent dopamine transporter (Homo sapiens, UniProt Q01959); assay: Displacement of [3H]BTCP from human DAT at 10 uM relative to control
# Method in brief: (§1)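 Outsourced CNS panel of 55 receptor binding assays run by Cerep. Compound tested at 10 μM, the default primary-binding concentration, with inhibition expressed relative to control. Inhibition above 50% taken as a significant effect.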
# Salmonella typhimurium [2] = assay: Mutagenic activity in Salmonella typhimurium TA98 assessed as number of reversion mutation at 10 ug/plate; assay type: toxicity, organism-based; settings: salmonella enterica subsp. enterica serovar typhimurium
# Method in brief: (§2)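 Ames reversion test in Salmonella typhimurium TA98 and TA100, with and without rat liver S9 metabolic activation. Compound was dissolved in DMSO and added at 3–5000 μg/plate. Each dose, vehicle and positive control was plated in triplicate, and revertant colonies were counted.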
# Salmonella typhimurium [3] = assay: Mutagenic activity in Salmonella typhimurium TA98 assessed as number of reversion mutation at 300 ug/plate; assay type: toxicity, organism-based; settings: salmonella enterica subsp. enterica serovar typhimurium; method in brief: as §2
# Salmonella typhimurium [4] = assay: Mutagenic activity in Salmonella typhimurium TA98 assessed as number of reversion mutation at 1000 ug/plate; assay type: toxicity, organism-based; settings: salmonella enterica subsp. enterica serovar typhimurium; method in brief: as §2
# Salmonella typhimurium [5] = assay: Mutagenic activity in Salmonella typhimurium TA100 assessed as number of reversion mutation at 3 ug/plate; assay type: toxicity, organism-based; settings: salmonella enterica subsp. enterica serovar typhimurium; method in brief: as §2
# Salmonella typhimurium [6] = assay: Mutagenic activity in Salmonella typhimurium TA100 assessed as number of reversion mutation at 100 ug/plate; assay type: toxicity, organism-based; settings: salmonella enterica subsp. enterica serovar typhimurium; method in brief: as §2
# [7] = target: Sodium-dependent serotonin transporter (Homo sapiens, UniProt P31645); assay: Inhibition of [3H]-serotonin uptake in human SERT expressed in HEK293 cells by scintillation counting; assay type: cell-based
# [8] = target: T1, Sodium-dependent dopamine transporter; assay: Inhibition of [3H]-DA uptake in human dopamine transporter expressed in HEK293 cells by scintillation counting; assay type: cell-based
# Rattus norvegicus = assay: Antidepressant activity in rat assessed as reduction in immobility time at 20 mg/kg, po by forced swimming test relative to control; assay type: functional
# Method in brief: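 Male rats dosed orally at 5, 10 or 20 mg/kg alongside vehicle and venlafaxine 30 mg/kg PO groups. 1 h post-dose, each rat placed in a glass cylinder (40 cm × 18 cm) holding 15 cm of 25 ± 1 °C water. Immobility time recorded over a 6 min trial; significant main effects followed by post hoc Fisher's test.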
# [9] = Acute toxicity in KM mouse assessed as survival at 900 mg/kg, po up to 14 days (reference value: 100%); assay type: organism-based; set-up: dose 900 mg/kg, route oral; settings: in vivo
# [10] = Acute toxicity in KM mouse assessed as survival at 450 mg/kg, po up to 14 days (reference value: 100%); assay type: organism-based; set-up: dose 450 mg/kg, route oral; settings: in vivo
# [11] = Acute toxicity in KM mouse assessed as survival at 300 mg/kg, po up to 14 days (reference value: 100%); assay type: organism-based; set-up: dose 300 mg/kg, route oral; settings: in vivo
# [12] = Acute toxicity in KM mouse assessed as survival at 150 mg/kg, po up to 14 days (reference value: 100%); assay type: organism-based; set-up: dose 150 mg/kg, route oral; settings: in vivo
# [13] = Mean residence time in Sprague-Dawley rat at 0.5 mg/kg, iv; assay type: ADME, organism-based; set-up: dose 0.5 mg/kg, route intravenous; settings: in vivo
# Method in brief: (§3)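 Male SD rats, fasted overnight until 6 h post-dose; single 0.5 mg/kg femoral-vein injection; blood drawn into heparin at 5, 15, 30 min, 1, 2 and 4 h; plasma stored at -40 °C; drug levels by LC/MS/MS; noncompartmental parameters.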
# [14] = Apparent oral clearance in Sprague-Dawley rat at 2 mg/kg, po; assay type: ADME, organism-based; set-up: dose 2 mg/kg, route oral; settings: in vivo
# Method in brief: (§4)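 Male SD rats, fasted overnight until 6 h post-dose. PO group received single 2 mg/kg with heparinized blood sampled at 5, 15, 30 min, 1, 2, 4, 8, 24 h. IV group received single 0.5 mg/kg via femoral vein with sampling at 5, 15, 30 min, 1, 2, 4 h. Plasma stored at -40 °C, quantified by LC/MS/MS; 24 rats per group.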
# [15] = Tmax in Sprague-Dawley rat at 2 mg/kg, po; assay type: ADME, organism-based; set-up: dose 2 mg/kg, route oral; settings: in vivo
# [16] = Cmax in Sprague-Dawley rat at 2 mg/kg, po; assay type: ADME, organism-based; set-up: dose 2 mg/kg, route oral; settings: in vivo; method in brief: as §4
# [17] = Oral bioavailability in Sprague-Dawley rat at 2 mg/kg; assay type: ADME, organism-based; settings: in vivo
# [18] = Drug uptake in Sprague-Dawley rat plasma at 0.5 mg/kg iv after 0.25 hrs; assay type: ADME, organism-based; set-up: dose 0.5 mg/kg, route intravenous; method in brief: as §3
# [19] = Drug uptake in Sprague-Dawley rat plasma at 0.5 mg/kg iv after 2 hrs; assay type: ADME, organism-based; set-up: dose 0.5 mg/kg, route intravenous; method in brief: as §3
# [20] = Ratio of drug level in Sprague-Dawley rat brain to plasma at 0.5 mg/kg iv after 1 hrs; assay type: ADME, organism-based; set-up: dose 0.5 mg/kg, route intravenous; settings: read-out: BPR
# [21] = Ratio of drug level in Sprague-Dawley rat brain to plasma at 0.5 mg/kg iv after 4 hrs; assay type: ADME, organism-based; set-up: dose 0.5 mg/kg, route intravenous; settings: read-out: BPR
# [22] = target: Adenosine receptor A3 (Homo sapiens) (UniProt P0DMS8); assay: Displacement of [3H]ABMECA from human adenosine A3 receptor at 10 uM relative to control; method in brief: as §1
# [23] = target: Adrenergic receptor alpha-1 (Homo sapiens) (UniProt P35348+P25100+P35368); assay: Displacement of [3H]prazosin from alpha1-adrenergic receptor (unknown origin) at 10 uM relative to control
# Method in brief: (§5)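 Outsourced CNS receptor panel (55 binding assays); compound tested at 10 μM in primary radioligand binding; specific binding inhibition expressed relative to control, with >50% inhibition taken as a significant effect.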
# [24] = target: Beta-2 adrenergic receptor (Homo sapiens) (UniProt P07550); assay: Displacement of [3H]CGP-12177 from human beta2-adrenergic receptor at 10 uM relative to control; method in brief: as §1
# [25] = target: B2 bradykinin receptor (Homo sapiens) (UniProt P30411); assay: Displacement of [3H]bradykinin from human bradykinin B2 receptor at 10 uM relative to control; method in brief: as §5
# [26] = target: Cholecystokinin receptor type A (Homo sapiens) (UniProt P32238); assay: Displacement of [125I]CCK-8s from human CCKA at 10 uM relative to control; method in brief: as §1
# [27] = target: D(1A) dopamine receptor (Homo sapiens) (UniProt P21728); assay: Displacement of [3H]SCH23390 from human dopamine D1 receptor at 10 uM relative to control; method in brief: as §1
# [28] = target: C-X-C chemokine receptor type 2 (Homo sapiens) (UniProt P25025); assay: Displacement of [125I]IL-8 from CXCR2 receptor (unknown origin) at 10 uM relative to control; method in brief: as §1
# [29] = target: Histamine H2 receptor (Homo sapiens) (UniProt P25021); assay: Displacement of [125I]APT from human histamine H2 receptor at 10 uM relative to control; method in brief: as §1
# [30] = target: Muscarinic acetylcholine receptor M1 (Homo sapiens) (UniProt P11229); assay: Displacement of [3H]pirenzepine from human muscarinic M1 receptor at 10 uM relative to control; method in brief: as §5
# [31] = target: Muscarinic acetylcholine receptor M3 (Homo sapiens) (UniProt P20309); assay: Displacement of [3H]4-DAMP from human muscarinic M3 receptor at 10 uM relative to control; method in brief: as §1
# [32] = target: Substance-K receptor (Homo sapiens) (UniProt P21452); assay: Displacement of [125I]NKA from human NK2 receptor at 10 uM relative to control; method in brief: as §1
# Homo sapiens = species: Homo sapiens; assay: Inhibition of SKca channel (unknown origin) at 10 uM by [125I]apamin binding assay relative to control; method in brief: as §5
# [33] = target: Sodium-dependent noradrenaline transporter (Homo sapiens, UniProt P23975); settings: 10 uM
# [34] = Drug uptake in Sprague-Dawley rat brain at 0.5 mg/kg ip after 0.25 hrs
# T1 sequence (Q01959 whole entry): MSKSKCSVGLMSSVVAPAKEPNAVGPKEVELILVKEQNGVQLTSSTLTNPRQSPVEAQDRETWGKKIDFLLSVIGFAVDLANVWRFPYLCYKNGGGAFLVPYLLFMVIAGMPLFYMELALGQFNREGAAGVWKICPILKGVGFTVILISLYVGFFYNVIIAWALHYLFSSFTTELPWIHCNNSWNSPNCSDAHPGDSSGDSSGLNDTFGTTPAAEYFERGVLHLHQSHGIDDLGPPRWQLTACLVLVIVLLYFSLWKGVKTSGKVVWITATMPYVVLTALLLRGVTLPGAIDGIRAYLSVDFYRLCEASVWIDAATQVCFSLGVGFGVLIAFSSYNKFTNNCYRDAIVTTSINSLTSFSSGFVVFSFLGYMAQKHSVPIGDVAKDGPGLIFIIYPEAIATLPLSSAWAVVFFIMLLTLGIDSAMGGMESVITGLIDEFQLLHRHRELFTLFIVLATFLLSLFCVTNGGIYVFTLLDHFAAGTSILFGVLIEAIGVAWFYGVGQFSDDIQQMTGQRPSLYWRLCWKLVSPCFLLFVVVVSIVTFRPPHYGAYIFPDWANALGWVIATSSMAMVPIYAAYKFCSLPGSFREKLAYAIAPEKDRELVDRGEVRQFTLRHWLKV
# Histamine H2 receptor (Homo sapiens), sequence (P25021 whole entry): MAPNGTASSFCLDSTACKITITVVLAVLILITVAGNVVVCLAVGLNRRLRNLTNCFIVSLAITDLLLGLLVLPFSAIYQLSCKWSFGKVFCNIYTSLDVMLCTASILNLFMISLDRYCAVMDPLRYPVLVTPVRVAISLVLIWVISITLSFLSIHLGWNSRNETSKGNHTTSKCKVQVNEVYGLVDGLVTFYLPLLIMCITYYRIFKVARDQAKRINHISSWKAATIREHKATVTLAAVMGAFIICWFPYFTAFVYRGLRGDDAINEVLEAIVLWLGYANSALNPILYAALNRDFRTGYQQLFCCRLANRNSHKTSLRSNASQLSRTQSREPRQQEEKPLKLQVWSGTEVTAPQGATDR
# Beta-2 adrenergic receptor (Homo sapiens), sequence (P07550 whole entry, looked up): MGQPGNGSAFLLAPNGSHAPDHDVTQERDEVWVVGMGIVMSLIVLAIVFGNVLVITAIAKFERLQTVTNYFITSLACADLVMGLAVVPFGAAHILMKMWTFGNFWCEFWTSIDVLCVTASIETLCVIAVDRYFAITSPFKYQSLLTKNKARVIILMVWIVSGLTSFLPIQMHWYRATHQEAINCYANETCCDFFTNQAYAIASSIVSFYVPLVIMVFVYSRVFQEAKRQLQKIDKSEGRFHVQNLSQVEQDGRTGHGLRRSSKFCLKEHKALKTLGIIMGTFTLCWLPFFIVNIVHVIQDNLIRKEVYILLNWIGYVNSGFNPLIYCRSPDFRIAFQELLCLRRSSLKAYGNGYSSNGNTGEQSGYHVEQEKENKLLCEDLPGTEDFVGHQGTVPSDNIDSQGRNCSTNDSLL
# Sodium-dependent noradrenaline transporter, sequence (P23975 whole entry): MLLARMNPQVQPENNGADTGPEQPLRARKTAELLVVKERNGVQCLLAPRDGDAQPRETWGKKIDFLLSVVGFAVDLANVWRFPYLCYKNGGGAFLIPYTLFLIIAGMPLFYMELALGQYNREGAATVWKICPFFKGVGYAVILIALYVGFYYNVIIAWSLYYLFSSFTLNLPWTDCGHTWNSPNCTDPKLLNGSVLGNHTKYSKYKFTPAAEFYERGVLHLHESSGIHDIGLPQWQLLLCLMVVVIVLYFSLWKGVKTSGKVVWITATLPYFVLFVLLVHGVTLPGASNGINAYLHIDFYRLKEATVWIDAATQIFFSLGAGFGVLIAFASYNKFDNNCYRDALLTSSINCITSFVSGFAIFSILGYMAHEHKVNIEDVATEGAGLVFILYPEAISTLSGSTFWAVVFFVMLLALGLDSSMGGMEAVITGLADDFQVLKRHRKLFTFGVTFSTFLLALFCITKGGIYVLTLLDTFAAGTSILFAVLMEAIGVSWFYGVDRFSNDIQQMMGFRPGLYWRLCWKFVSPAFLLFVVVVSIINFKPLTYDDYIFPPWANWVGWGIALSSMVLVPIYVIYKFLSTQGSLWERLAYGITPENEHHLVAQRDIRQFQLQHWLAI
# C-X-C chemokine receptor type 2 (Homo sapiens), sequence (P25025 whole entry): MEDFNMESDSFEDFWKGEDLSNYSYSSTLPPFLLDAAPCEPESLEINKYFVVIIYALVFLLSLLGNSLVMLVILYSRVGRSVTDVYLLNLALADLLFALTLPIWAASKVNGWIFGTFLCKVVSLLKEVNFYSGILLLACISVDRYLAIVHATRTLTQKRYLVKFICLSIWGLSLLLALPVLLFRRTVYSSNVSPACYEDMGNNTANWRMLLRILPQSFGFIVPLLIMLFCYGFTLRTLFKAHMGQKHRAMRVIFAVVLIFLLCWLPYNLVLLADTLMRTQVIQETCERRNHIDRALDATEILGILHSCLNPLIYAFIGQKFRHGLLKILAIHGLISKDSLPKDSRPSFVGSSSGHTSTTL
# B2 bradykinin receptor (Homo sapiens), sequence (P30411 whole entry): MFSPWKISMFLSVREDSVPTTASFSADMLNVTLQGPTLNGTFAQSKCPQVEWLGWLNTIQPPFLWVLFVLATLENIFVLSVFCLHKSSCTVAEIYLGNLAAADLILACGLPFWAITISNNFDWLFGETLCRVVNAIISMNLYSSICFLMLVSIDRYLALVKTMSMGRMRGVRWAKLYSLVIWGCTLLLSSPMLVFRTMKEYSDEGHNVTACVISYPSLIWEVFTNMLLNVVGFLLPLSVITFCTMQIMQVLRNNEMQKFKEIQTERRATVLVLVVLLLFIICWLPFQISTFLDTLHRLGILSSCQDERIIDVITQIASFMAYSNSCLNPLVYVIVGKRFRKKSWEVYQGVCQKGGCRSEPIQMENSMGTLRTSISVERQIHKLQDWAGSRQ
# Cholecystokinin receptor type A (Homo sapiens), sequence (P32238 whole entry): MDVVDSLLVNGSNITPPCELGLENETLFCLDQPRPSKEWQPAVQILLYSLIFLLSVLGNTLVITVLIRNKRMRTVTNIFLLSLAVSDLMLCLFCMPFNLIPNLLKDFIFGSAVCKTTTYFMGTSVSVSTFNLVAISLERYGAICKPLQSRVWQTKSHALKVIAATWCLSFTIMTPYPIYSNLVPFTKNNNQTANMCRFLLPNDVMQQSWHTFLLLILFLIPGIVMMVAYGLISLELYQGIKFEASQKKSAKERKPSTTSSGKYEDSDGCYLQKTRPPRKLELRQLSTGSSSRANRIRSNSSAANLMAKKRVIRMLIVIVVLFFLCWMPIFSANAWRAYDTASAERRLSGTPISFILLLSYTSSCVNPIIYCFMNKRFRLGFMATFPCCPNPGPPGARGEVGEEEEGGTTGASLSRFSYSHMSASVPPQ
# D(1A) dopamine receptor (Homo sapiens), sequence (P21728 whole entry): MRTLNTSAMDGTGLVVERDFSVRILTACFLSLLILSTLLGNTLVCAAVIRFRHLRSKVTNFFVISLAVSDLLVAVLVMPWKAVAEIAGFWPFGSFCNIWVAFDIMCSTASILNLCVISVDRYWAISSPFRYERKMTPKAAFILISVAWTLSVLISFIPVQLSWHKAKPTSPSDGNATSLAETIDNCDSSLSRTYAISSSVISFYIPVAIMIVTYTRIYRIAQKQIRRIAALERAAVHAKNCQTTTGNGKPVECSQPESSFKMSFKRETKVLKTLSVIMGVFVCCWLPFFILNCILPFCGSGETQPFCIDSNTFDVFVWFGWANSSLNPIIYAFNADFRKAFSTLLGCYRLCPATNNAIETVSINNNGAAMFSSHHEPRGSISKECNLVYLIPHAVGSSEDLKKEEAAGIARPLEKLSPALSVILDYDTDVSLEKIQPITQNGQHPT
# Adenosine receptor A3 (Homo sapiens), sequence (P0DMS8 whole entry): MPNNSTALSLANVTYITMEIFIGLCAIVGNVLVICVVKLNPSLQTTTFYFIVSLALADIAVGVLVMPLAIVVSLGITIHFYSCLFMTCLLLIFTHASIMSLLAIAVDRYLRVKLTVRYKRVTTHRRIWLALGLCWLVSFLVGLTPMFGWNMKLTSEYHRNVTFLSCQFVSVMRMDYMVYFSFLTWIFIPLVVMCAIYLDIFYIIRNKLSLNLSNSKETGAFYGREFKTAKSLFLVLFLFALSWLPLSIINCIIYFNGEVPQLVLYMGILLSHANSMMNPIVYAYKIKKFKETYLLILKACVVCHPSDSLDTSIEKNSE
# Sodium-dependent serotonin transporter, sequence (P31645 whole entry): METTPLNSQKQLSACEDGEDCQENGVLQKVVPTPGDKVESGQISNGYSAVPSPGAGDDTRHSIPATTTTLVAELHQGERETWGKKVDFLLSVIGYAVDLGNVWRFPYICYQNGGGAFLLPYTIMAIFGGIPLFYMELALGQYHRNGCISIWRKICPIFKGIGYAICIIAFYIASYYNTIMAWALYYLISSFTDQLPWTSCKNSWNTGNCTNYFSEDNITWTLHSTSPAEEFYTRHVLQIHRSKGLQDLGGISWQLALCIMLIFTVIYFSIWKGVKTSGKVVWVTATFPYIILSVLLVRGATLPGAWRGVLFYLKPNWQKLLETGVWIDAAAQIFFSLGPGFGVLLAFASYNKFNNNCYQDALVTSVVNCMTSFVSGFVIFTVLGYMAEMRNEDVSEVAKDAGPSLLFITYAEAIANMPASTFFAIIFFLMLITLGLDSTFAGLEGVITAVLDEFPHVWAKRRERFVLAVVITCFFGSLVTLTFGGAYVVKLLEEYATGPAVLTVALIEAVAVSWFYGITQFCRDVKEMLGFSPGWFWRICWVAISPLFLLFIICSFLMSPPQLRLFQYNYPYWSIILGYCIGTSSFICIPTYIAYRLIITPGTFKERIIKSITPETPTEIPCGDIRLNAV
compound,measurement,setting,value
CN(C)CCC(c1ccc(Cl)c(Cl)c1)N1CCOCC1 (stereo unspecified),inhibition,[1],93.6%
same,Activity,Salmonella typhimurium [2],32
same,Activity,Salmonella typhimurium [3],30
same,Activity,Salmonella typhimurium [4],31
same,Activity,Salmonella typhimurium [5],87
same,Activity,Salmonella typhimurium [6],74
same,IC50,[7],378 nM
same,IC50,[8],247 nM
same,inhibition in vivo at 20 mg/kg,Rattus norvegicus,66%
same,survival at 336 h,[9],40%
same,survival at 336 h,[10],100%
same,survival at 336 h,[11],100%
same,survival at 336 h,[12],100%
same,MRT,[13],63.6 min
same,CL/F,[14],417 mL/min/kg
same,Tmax,[15],30 min
same,Cmax,[16],26.8 ng/mL
same,bioavailability,[17],19.4%
same,concentration at 0.25 h,[18],42 ng/mL
same,concentration at 2 h,[19],10.9 ng/mL
same,Kp at 1 h,[20],12.7
same,Kp at 4 h,[21],11.4
same,inhibition,[22],2.6%
same,inhibition,[23],2.6%
same,inhibition,[24],4.9%
same,inhibition,[25],-3.8%
same,inhibition,[26],1%
same,inhibition,[27],2.2%
same,inhibition,[28],9.3%
same,inhibition,[29],-8%
same,inhibition,[30],45.6%
same,inhibition,[31],20.6%
same,inhibition,[32],-7%
same,inhibition,Homo sapiens,-3.8%
same,inhibition,[33],96.7%
same,concentration at 0.25 h,[34],925 ng/mL
